Assay outcomes (PubChem BioAssay)
Shown is part of a subset that was picked to be rich in hits.
PTEN del growth: growth suppression of PTEN-null HCT116, primary screen, cell-based, CellTiter-Glo | HCT116 PTEN-null viability, 60 h; stronger effect = lower value | viability, % at 10 µM | 140,000 compounds, 1.2% hits;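 active = viability at or below a set limit, 4 SD under the median of all tested compounds, cut at about 3.7% in these data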;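 also: PTEN knockout HCT116 line with beta catenin targeted HCT116 as companion control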
H69AR inhibit: proliferation blockers of H69AR lung cancer cells, primary screen, cell-based, human, 86K library. H69AR lung tumor viability, ATP luminescence, 72 h; stronger effect = lower value. 85,000 compounds, 6% hits. viability, % at 10 µM;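 active = viability at or below 40%; inactive = viability above 40%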;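 also: multidrug resistant small cell line overexpressing MRP-1 efflux transporter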
HUVEC inhibit: inhibitors of HUVEC proliferation, primary screen, cell-based, 384-well; CellTiter-Glo luminescence, 72 h; stronger effect = lower value; 86,000 compounds, 1.1% hits; viability, % at 10 µM (by protocol); AID 648, 2007;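 active = viability at or below 30%; inactive = viability above 30%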
Lung fibro prol: antiproliferative effect on LL 47 fibroblasts – human, LL 47 cells, CellTiter-Glo luminescence, primary screen; LL 47 human lung fibroblast viability, ATP luminescence; stronger effect = lower value; viability, % at 10 µM; 85,000 compounds, 1.1% hits; AID 719, 2007;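 active = viability at or below 50% in the single dose screen; inactive = viability above 50%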;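 also: compound exposure lasted 72 h before the ATP readout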
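test system = LL 47 human lung fibroblasts | amount = 1,150 fibroblasts seeded per well | medium = 15% FBS in IMEM | times = overnight cell rest, 72 h compound treatment at 37 °C | measured by = CellTiter-Glo luminescence measuring cellular ATP | read-out = viability percentage against median untreated-cell control | benchmarks = cell-only wells, no compound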
bCat KO growth: primary screen for growth suppressors in beta-catenin knockout HCT116 cells (colon tumor, human). HCT116 beta-catenin knockout viability, CellTiter-Glo, 60 h; stronger effect = lower value. viability, % at 10 µM. 140,000 compounds, 1.5% hits. AID 818, 2007;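 active = viability at or under a set limit, the compound median less 4 SD, cut at about 6% in these data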
Each line names hits and unclear results; the compound was inactive in the other large screens; ! = not confirmed by another sample.

CCN(CC)C1=NC(=[N+](CC)CC)c2ccccc21	none
Cc1cccc(N2CCc3c2nc2ccccc2c3N)c1	H69AR inhibit 34!
CN1C2CCC1/C(=C/c1ccccn1)C(=O)/C2=C\c1ccccn1	PTEN del growth 1.8, bCat KO growth 1.8 (no result: H69AR inhibit, HUVEC inhibit, Lung fibro prol)
CC12CCC3C(CC=C4CC(O)CCC43C)C1C/C(=C\c1cccc(F)c1)C2=O (stereo not drawn)	none (no result: H69AR inhibit, HUVEC inhibit, Lung fibro prol)
Cc1cccc(-n2c(/C=C/c3ccc([N+](=O)[O-])o3)nc3ccccc3c2=O)c1	PTEN del growth 0.6, bCat KO growth 0.8 (no result: H69AR inhibit, HUVEC inhibit, Lung fibro prol)
Cc1ccnc(-n2c(C)nc3ccccc3c2=O)c1	none
CCCCn1c(NC(=O)c2ccc(Br)o2)c(C(=O)OCC)c2nc3ccccc3nc21	none (no result: H69AR inhibit, HUVEC inhibit, Lung fibro prol)
Cn1c(O)c(/C=C/C=Nc2ccccc2)c(=O)n(C)c1=S	none (no result: H69AR inhibit, HUVEC inhibit, Lung fibro prol)
Cc1c2ccncc2c(C)c2c1[nH]c1ccccc12	PTEN del growth 0.9, bCat KO growth 1.3 (no result: H69AR inhibit, HUVEC inhibit, Lung fibro prol)
C=C[C@@H]1C[C@@]1(C)[C@@H](NP(=O)(c1ccccc1)c1ccccc1)c1ccccc1	none (no result: H69AR inhibit, HUVEC inhibit, Lung fibro prol)
COc1ccc(-n2c(C)nc3cc(C(=O)N4CCC5(CC4)OCCO5)ccc32)cc1	H69AR inhibit 29
C[C@H](O)[C@H]1CC[C@H]2[C@@H]3CCC4=CC(=O)CC[C@]4(C)[C@H]3CC[C@]12C	none (no result: H69AR inhibit, HUVEC inhibit, Lung fibro prol)
Cc1nc2ccc(Cl)cc2c(-c2ccccc2)c1C(=O)O	none (no result: H69AR inhibit, HUVEC inhibit, Lung fibro prol)
O=C(NC1(C(F)(F)F)Oc2ccccc2O1)N1CCC2(CC1)OCCO2	H69AR inhibit 17
CCS(=O)(=O)N1CCC(C(=O)N2CCC3(CC2)OCCO3)CC1	none
Cc1c(N=Nc2c(O)n(C)c(=O)n(C)c2=O)c(=O)n(-c2ccccc2)n1C	none (no result: H69AR inhibit, HUVEC inhibit, Lung fibro prol)
O=C(NC1(C(F)(F)F)Oc2ccc(Cl)cc2O1)N1CCC2(CC1)OCCO2 (stereo not drawn)	H69AR inhibit 32
CCCCn1c(=O)c(C(=O)Nc2ccsc2C(=O)OC)c(O)c2ccccc21	PTEN del growth 3.1, bCat KO growth 3.2 (no result: H69AR inhibit, HUVEC inhibit, Lung fibro prol)
O=Cc1c(C(=O)O)n(Cc2ccc(Cl)cc2)c2ccccc12	none (no result: H69AR inhibit, HUVEC inhibit, Lung fibro prol)
COC(=O)C(O)(c1ccc2c(c1)CCCN2)C(F)(F)F (stereo not drawn)	none
CCC(C)N1C(=O)/C(=C/c2ccc3c(c2)CCN3CCCCl)C(=O)NC1=S (stereo not drawn)	none (no result: H69AR inhibit, HUVEC inhibit, Lung fibro prol)
O=C1CCCN1c1ccc(S(=O)(=O)O)cc1 (tested in a mixture with another compound)	none (no result: H69AR inhibit, HUVEC inhibit, Lung fibro prol)
C[C@H]1O[C@@H](O[C@H]2[C@@H](O)C[C@H](O[C@H]3[C@@H](O)C[C@H](O[C@H]4CC[C@@]5(C)[C@H](CC[C@@H]6[C@@H]5CC[C@]5(C)[C@@H](C7=CC(=O)OC7)CC[C@]65O)C4)O[C@@H]3C)O[C@@H]2C)C[C@H](O)[C@@H]1O	bCat KO growth 4.9 (no result: H69AR inhibit, HUVEC inhibit, Lung fibro prol)
CC12CCC(=O)C=C1CCC1C2CCC2(C)C(O)CCC12 (stereo not drawn)	HUVEC inhibit 29
C=CCn1c(O)c(C(C)=NCc2cc(OC)cc(OC)c2)c(=O)[nH]c1=O	H69AR inhibit 38, HUVEC inhibit 26, Lung fibro prol 48
FC(F)(F)c1ccc2c(c1)N(CCCN1CCN(CCCl)CC1)c1ccccc1S2	H69AR inhibit 1.4
Cn1c[n+](C)cc1C(O)c1ccccc1 (stereo not drawn)	none
COC(=O)C[C@]1(C(=O)OC)CN(C#N)N(c2ccc(Cl)cc2)C12c1ccccc1-c1ccccc12	PTEN del growth 1.2, H69AR inhibit 0.6, HUVEC inhibit 2.4, Lung fibro prol 5.2, bCat KO growth 0.4
CCCCn1c(N)c(C(=O)NCCN2CCOCC2)c2nc3ccccc3nc21	none
Cc1ccc(-n2c(O)c(C=NCc3cccnc3)c(=O)[nH]c2=O)cc1C	none
Cc1ccc(CN2C(=O)NC(=O)C3(Cc4c(nc5ccccn5c4=O)N4CCCCCC43)C2=O)cc1 (stereo not drawn)	H69AR inhibit 39
CCCCCn1c(=O)c(C(=O)NCc2ccncc2)c(O)c2ccccc21	H69AR inhibit 14
CC(c1ccccc1)n1cncc1C(=O)N1CCCC1=O (stereo not drawn)	none
Cc1cccc(N/N=C(\C(N)=O)C2=NC(C)(C)Cc3ccccc32)c1	none (no result: H69AR inhibit, HUVEC inhibit, Lung fibro prol)
O=C(COc1ccccc1)N1CCN(C/C=C/c2ccccc2)CC1	none
CCCCCn1c(=O)c(C(=O)Nc2ccncc2)c(O)c2ccccc21	H69AR inhibit 5.1, Lung fibro prol 49 (no result: PTEN del growth, bCat KO growth)
O=C1/C(=C/c2ccc([N+](=O)[O-])cc2)N2CCC1CC2	none (no result: H69AR inhibit, HUVEC inhibit, Lung fibro prol)
Nc1c(C(=O)NCCc2ccccc2)c2nc3ccccc3nc2n1CCN1CCOCC1	PTEN del growth 1.9, H69AR inhibit 1.6, bCat KO growth 1.7
O=C(Nc1cccc(Cl)c1)c1c(O)c2c(n(Cc3ccccc3)c1=O)CCCC2	none (no result: H69AR inhibit, HUVEC inhibit, Lung fibro prol)
CCC1CCCCN1CC(=O)c1ccc(OC(F)F)cc1 (stereo not drawn)	none (no result: H69AR inhibit, HUVEC inhibit, Lung fibro prol)
O=C(CSC1c2ccccc2-c2ccccc21)N/N=C/c1ccccc1O	H69AR inhibit 18, HUVEC inhibit 27, Lung fibro prol 41
N#Cc1c(/N=C/c2ccc(O)cc2O)sc2c1C1CCN2CC1	none (no result: H69AR inhibit, HUVEC inhibit, Lung fibro prol)
Cc1c(NC(=O)C(C)OC(=O)Cc2ccccc2)c(=O)n(-c2ccccc2)n1C (stereo not drawn)	none (no result: H69AR inhibit, HUVEC inhibit, Lung fibro prol)
O=C(COc1ccc(Cl)cc1)N1CCN(C/C=C/c2ccccc2)CC1	H69AR inhibit 27
CC(=NCCC(c1ccccc1)c1ccccc1)c1c(O)n(C)c(=O)n(C)c1=O	none (no result: H69AR inhibit, HUVEC inhibit, Lung fibro prol)
C[C@@H]1O[C@@H](O[C@H]2C[C@@H](O)[C@]3(CO)[C@H]4[C@H](O)C[C@]5(C)[C@@H](C6=CC(=O)OC6)CC[C@]5(O)[C@@H]4CC[C@]3(O)C2)[C@H](O)[C@H](O)[C@H]1O	bCat KO growth 5.7 (no result: H69AR inhibit, HUVEC inhibit, Lung fibro prol)
CCc1cc2c(s1)NC(=O)CN=C2c1cccs1	H69AR inhibit 23
CCCS(=O)(=O)N1CCC(C(=O)N2CCC3(CC2)OCCO3)CC1	Lung fibro prol 42
O=C1NC(=O)C(=Cc2ccc(OCC(=O)N3CCOCC3)cc2)C(=O)N1	none (no result: H69AR inhibit, HUVEC inhibit, Lung fibro prol)
N#CSCC(=O)N1c2ccccc2CCc2ccccc21	PTEN del growth 2.5, bCat KO growth 3.8 (no result: H69AR inhibit, HUVEC inhibit, Lung fibro prol)
Cc1ccc(-n2c(O)c(C=Nc3ccccc3N)c(=O)[nH]c2=O)cc1C	H69AR inhibit 13
CCCCCCn1c(=O)c(C(=O)Nc2c(C)n(C)n(-c3ccccc3)c2=O)c(O)c2ccccc21	H69AR inhibit 12 (no result: PTEN del growth, bCat KO growth)
COc1ccc(CCNC(=O)c2c(N)n(CCN3CCOCC3)c3nc4ccccc4nc23)cc1	PTEN del growth 0.3, H69AR inhibit 22, bCat KO growth 0.4
CCC(C)NC(=O)c1c(N)n(Cc2ccc3c(c2)OCO3)c2nc3ccccc3nc12 (stereo not drawn)	PTEN del growth 1.4, bCat KO growth 1.4 (no result: H69AR inhibit, HUVEC inhibit, Lung fibro prol)
Nc1ccccc1C(=O)OCC(=O)N1CCc2ccccc21	none
COC(=O)[C@@H]1[C@@H](C(=O)OC)C2(c3ccccc3-c3ccccc32)N(c2ccc(Cl)cc2)N1C#N	PTEN del growth 1.2, H69AR inhibit 0.7, HUVEC inhibit 2.7, Lung fibro prol 3.3, bCat KO growth 0.8
